Measured values from ChEMBL document CHEMBL2021788, “Cytotoxic cardiac glycosides and other compounds from Asclepias syriaca” (J Nat Prod, 2012).

Columns and labels:
[1] = Cytotoxicity against human Hs578Bst cells at 40 uM after 72 hrs by CellTiter-Glo assay relative to untreated control; format: cell-based
Method in brief: (§1)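 Hs578T or Hs578Bst cells plated at 3000/well in 384-well format, grown overnight, then exposed to 40 μM (top of a 14-point 0.002−40 μM series) for 72 h. CellTiter-Glo luminescence after 2 min shaking plus 15 min stabilization; viability given as percent of control, n = 3, ± SD.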

Hs-578T [2] = experiment: Cytotoxicity against human Hs578T cells at 40 uM after 72 hrs by CellTiter-Glo assay relative to untreated control; format: functional, cell-based; method in brief: as §1
[3] = Cytotoxicity against human Hs578Bst cells after 72 hrs by CellTiter-Glo assay; format: cell-based
Method in brief: (§2)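 Breast lines (normal Hs578Bst; cancer Hs578T, T47D, Sk-Br-3, MCF-7) seeded at 3000 cells/well in 384-well plates, attached overnight. Compound dispensed acoustically at 14 concentrations spanning 0.002−40 μM, 72 h incubation. Viability by CellTiter-Glo luminescence read after 2 min shaking and 15 min stabilization. Triplicate dose−response curves, data normalized to median, IC50 from curve fit.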

MCF7 = experiment: Cytotoxicity against human MCF7 cells after 72 hrs by CellTiter-Glo assay; format: functional, cell-based; details: MCF7, 72 h; method in brief: as §2
T47D = experiment: Cytotoxicity against human T47D cells after 72 hrs by CellTiter-Glo assay; format: functional, cell-based; method in brief: as §2
SK-BR-3 = experiment: Cytotoxicity against human SK-BR-3 cells after 72 hrs by CellTiter-Glo assay; format: functional, cell-based; details: SK-BR-3, 72 h; method in brief: as §2
Hs-578T [4] = experiment: Cytotoxicity against human Hs578T cells after 72 hrs by CellTiter-Glo assay; format: functional, cell-based; method in brief: as §2

| Structure (SMILES) | % toxicity [1] | % toxicity (Hs-578T [2]) | IC50 [3] | IC50 (MCF7) | IC50 (T47D) | IC50 (SK-BR-3) | IC50 (Hs-578T [4]) |
| --- | --- | --- | --- | --- | --- | --- | --- |
| C[C@]12CC[C@H](O)C[C@H]1CC[C@@H]1[C@@H]2CC[C@]2(C)[C@@H](C3=CC(=O)OC3)CC[C@]12O [DIGITOXIGENIN] | 49.8% | 92.3% | 0.15 µM | 9.1 µM | 2.53 µM | 4.42 µM | 1.02 µM |
| C[C@H]1O[C@@H](O[C@H]2CC[C@@]3(C)[C@@H](CC[C@@H]4[C@@H]3CC[C@]3(C)[C@@H](C5=CC(=O)OC5)CC[C@]43O)C2)[C@H](O)[C@H](O)[C@@H]1O[C@@H]1O[C@H](CO)[C@@H](O)[C@H](O)[C@H]1O | 51.7% | 91.5% | 0.043 µM | 5.3 µM | 1.76 µM | 2.52 µM | 0.593 µM |
| C[C@@H]1O[C@@H](O[C@H]2C[C@@H](O)[C@]3(CO)[C@H]4[C@H](O)C[C@]5(C)[C@@H](C6=CC(=O)OC6)CC[C@]5(O)[C@@H]4CC[C@]3(O)C2)[C@H](O)[C@H](O)[C@H]1O [OUABAIN] | 55.8% | 93% | 0.006 µM | 10.6 µM | 0.385 µM | 0.403 µM | 0.11 µM |
| C[C@H]1O[C@@H](O[C@H]2[C@@H](O)C[C@H](O[C@H]3[C@@H](O)C[C@H](O[C@H]4CC[C@@]5(C)[C@H](CC[C@@H]6[C@@H]5C[C@@H](O)[C@]5(C)[C@@H](C7=CC(=O)OC7)CC[C@]65O)C4)O[C@@H]3C)O[C@@H]2C)C[C@H](O)[C@@H]1O [DIGOXIN] | 47.7% | 93.5% | 0.04 µM | 4.7 µM | 0.66 µM | 1.08 µM | 0.251 µM |
| O=c1c(O[C@@H]2OC[C@@H](O)[C@H](O)[C@H]2O[C@@H]2O[C@H](CO)[C@H](O)[C@H](O)[C@H]2O)c(-c2ccc(O)cc2)oc2cc(O)cc(O)c12 | 13.9% | 32.7% | > 40 µM | > 40 µM | > 40 µM | > 40 µM | > 40 µM |
| COc1cccc2c1C(=O)c1c(O)c3c(c(O)c1C2=O)C[C@@](O)(C(=O)CO)C[C@@H]3O[C@H]1C[C@H](N)[C@H](O)[C@H](C)O1 [DOXORUBICIN] | 64.3% | 98.3% | 0.18 µM | 1.54 µM | 1.9 µM | 0.21 µM | 0.546 µM |
| C[C@]12CC[C@H](O[C@@H]3O[C@H](CO[C@@H]4O[C@H](CO)[C@@H](O)[C@H](O)[C@H]4O)[C@@H](O)[C@H](O)[C@H]3O)C[C@@H]1CC[C@@H]1[C@@H]2CC[C@]2(C)[C@@H](C3=CC(=O)OC3)CC[C@]12O [UZARIN] | 54.7% | 84% | 0.76 µM | 11.6 µM | 9.5 µM | 19.4 µM | 4.58 µM |
| C[C@H]1O[C@@H](O[C@H]2CC[C@@]3(C)[C@@H](CC[C@@H]4[C@@H]3CC[C@]3(C)[C@](O)(C5=CC(=O)OC5)CC[C@]43O)C2)[C@H](O)[C@H](O)[C@@H]1O[C@@H]1O[C@H](CO)[C@@H](O)[C@H](O)[C@H]1O | 38.2% | 56% | 14.2 µM | > 40 µM | > 40 µM | > 40 µM | > 40 µM |
| C[C@]12CC[C@H](O[C@@H]3O[C@H](CO)[C@@H](O)[C@H](O)[C@H]3O)C[C@@H]1CC[C@@H]1[C@@H]2CC[C@]2(C)[C@@H](C3=CC(=O)OC3)CC[C@]12O [DESGLUCOUZARIN] | 51.6% | 85.5% | 1.05 µM | 17 µM | 11.7 µM | 18.1 µM | 6.28 µM |
